This note sets out measurements from ChEMBL document CHEMBL2203116, “Synthesis and evaluation of novel carbon-11 labeled oxopurine analogues for positron emission tomography imaging of translocator protein (18 kDa) in peripheral organs” (J Med Chem, 2011).

Common to all, as to assay type: ADME, organism-based
The subject of data set [1] is Lung. The experiment in a line: Drug uptake in Sprague-Dawley rat lung at 0.18 nmol, iv pretreated with unlabeled (R)-PK11195 by PET scanning. Particulars: in vivo; call rule not given here. The procedure, abridged:
(§1)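 Male Sprague-Dawley rats (6–8 weeks old), isoflurane-anesthetized, prone. ROIs on lung, heart, kidney, liver, small intestine and cardiac blood pool. Uptake decay-corrected to injection time and expressed as SUV (body-weight normalized). n = 4, mean ± SD.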

Data set [2] relates to Heart. The experiment in a line: Drug uptake in Sprague-Dawley rat heart at 0.18 nmol, iv pretreated with unlabeled (R)-PK11195 by PET scanning. The settings on record: in vivo. In a few lines: (§2)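 Isoflurane-anesthetized Sprague-Dawley rats underwent 30-min PET after iv [11C]radioligand, with unlabeled blocker given iv 1 min before tracer. Blockers were (R)-PK11195 at 3.0 mg/kg or AC-5216 at 1.0 mg/kg in 300 μL saline with 10% ethanol and 5% polysorbate 80. Regional uptake was decay-corrected SUV (n = 4).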

In data set [3] the test system is Kidney. The experiment in a line: Drug uptake in Sprague-Dawley rat kidney at 0.18 nmol, iv pretreated with unlabeled (R)-PK11195 by PET scanning. The settings on record: in vivo. In a few lines:
as §1

Data set [4] concerns Lung. Nature of the data set: Drug uptake in Sprague-Dawley rat lung at 0.18 nmol, iv pretreated with unlabeled AC-5216 by PET scanning. Particulars: in vivo. The procedure, abridged: as §1
Data set [5] has as its system Heart. Nature of the data set: Drug uptake in Sprague-Dawley rat heart at 0.18 nmol, iv pretreated with unlabeled AC-5216 by PET scanning. Particulars: in vivo. In a few lines: as §2
For data set [6], the system named is Kidney. Nature of the data set: Drug uptake in Sprague-Dawley rat kidney at 0.18 nmol, iv pretreated with unlabeled AC-5216 by PET scanning. The settings on record: in vivo. The procedure, abridged:
as §1

The test system of data set [7] is Liver. The experiment in a line: Drug uptake in Sprague-Dawley rat liver at 0.18 nmol, iv pretreated with unlabeled (R)-PK11195 measured after 27.5 mins by PET scanning relative to control. The settings on record: in vivo. The procedure, abridged: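 Male Sprague-Dawley rats, 6-8 weeks old, under isoflurane, prone. An unlabeled TSPO blocking ligand (3.0 mg/kg) was injected 1 min before the iv radioligand (16-18 MBq/200 μL). A liver ROI was decay-corrected and expressed as SUV normalized to injected activity and body weight. The 27.5-min value was compared with unblocked controls; n = 4.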

For data set [8], the system named is Liver. The experiment in a line: Drug uptake in Sprague-Dawley rat liver at 0.18 nmol, iv pretreated unlabeled AC-5216 measured after 27.5 mins by PET scanning relative to control. The settings on record: in vivo. In a few lines:
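Male Sprague-Dawley rats, 6-8 weeks, isoflurane-anesthetized. A blocking TSPO ligand (1.0 mg/kg, in 300 μL saline with 10% ethanol and 5% polysorbate 80) was injected 1 min before iv radioligand (16-18 MBq/200 μL). Liver ROI as decay-corrected SUV (injected activity, body weight), 27.5-min value versus controls; n = 4.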

The test system of data set [9] is Blood. Nature of the data set: Drug uptake in Sprague-Dawley rat cardiac blood pool at 0.18 nmol, iv after 27.5 mins by PET scanning. The settings on record: in vivo. The procedure, abridged:
(§3)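 Isoflurane-anesthetized male Sprague-Dawley rats lay prone and received an iv bolus of [11C]radioligand in 200 μL. 3D list-mode emission scans ran 30 min from injection. Regions of interest were drawn on the organs and cardiac blood pool. Uptake was decay-corrected to injection time and expressed as SUV (normalized to injected radioactivity and body weight). Values are mean of n = 4.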

The test system of data set [10] is Liver. Nature of the data set: Drug uptake in Sprague-Dawley rat liver at 0.18 nmol, iv after 27.5 mins by PET scanning. Particulars: in vivo. The procedure, abridged:
as §1

The subject of data set [11] is Lung. The experiment in a line: Drug uptake in Sprague-Dawley rat lung at 0.18 nmol, iv up to 30 mins by PET scanning. Particulars: in vivo, 0.5 h. The procedure, abridged:
as §1

Data set [12] deals with Heart. Nature of the data set: Drug uptake in Sprague-Dawley rat heart at 0.18 nmol, iv up to 30 mins by PET scanning. The settings on record: in vivo, 0.5 h. In a few lines: as §3
The subject of data set [13] is Kidney. Nature of the data set: Drug uptake in Sprague-Dawley rat kidney at 0.18 nmol, iv up to 30 mins by PET scanning. Particulars: in vivo, 0.5 h. The procedure, abridged:
as §1

Data set [14] deals with Liver. Nature of the data set: Drug uptake in Sprague-Dawley rat liver at 0.18 nmol, iv up to 30 mins by PET scanning. Particulars: in vivo, 0.5 h. The procedure, abridged:
as §1

The test system of data set [15] is Blood. Nature of the data set: Drug uptake in Sprague-Dawley rat cardiac blood pool at 0.18 nmol, iv up to 30 mins by PET scanning. Particulars: in vivo, 0.5 h. In a few lines:
as §3

The next data set relates to Intestine. The experiment in a line: Drug uptake in Sprague-Dawley rat small intestine at 0.18 nmol, iv up to 30 mins by PET scanning. The settings on record: in vivo, 0.5 h. In a few lines: as §1
Data set [16] relates to Lung. The experiment in a line: Drug uptake in Sprague-Dawley rat lung at 0.18 nmol, iv after 2 mins by PET scanning. The settings on record: in vivo. The procedure, abridged:
as §1

Data set [17] deals with Heart. Nature of the data set: Drug uptake in Sprague-Dawley rat heart at 0.18 nmol, iv after 2 mins by PET scanning. The settings on record: in vivo. The procedure, abridged: as §3
Data set [18] concerns Kidney. The experiment in a line: Drug uptake in Sprague-Dawley rat kidney at 0.18 nmol, iv after 2 mins by PET scanning. The settings on record: in vivo. In a few lines: as §1
Data set [19] concerns Liver. Nature of the data set: Drug uptake in Sprague-Dawley rat liver at 0.18 nmol, iv after 2 mins by PET scanning. Particulars: in vivo. In a few lines:
as §1

The subject of data set [20] is Blood. The experiment in a line: Drug uptake in Sprague-Dawley rat cardiac blood pool at 0.18 nmol, iv after 2 mins by PET scanning. The settings on record: in vivo. In a few lines: as §3
Data set [21] concerns Lung. Nature of the data set: Drug uptake in Sprague-Dawley rat lung at 0.18 nmol, iv after 27.5 mins by PET scanning. The settings on record: in vivo. In a few lines: as §1
In data set [22] the test system is Heart. The experiment in a line: Drug uptake in Sprague-Dawley rat heart at 0.18 nmol, iv after 27.5 mins by PET scanning. Particulars: in vivo. The procedure, abridged:
as §3

For data set [23], the system named is Kidney. The experiment in a line: Drug uptake in Sprague-Dawley rat kidney at 0.18 nmol, iv after 27.5 mins by PET scanning. Particulars: in vivo. The procedure, abridged: as §1
In data set [24] the test system is Kidney. The experiment in a line: Drug uptake in iv dosed Sprague-Dawley rat kidney upto 30 mins by PET scanning. Particulars: in vivo, 0.5 h. In a few lines:
(§4)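 Comparator radioligand 15–20 MBq/200 μL (0.15–0.18 nmol) injected iv into isoflurane-anesthetized male Sprague-Dawley rats. ROI time–activity curves for lung, heart, kidney, liver and cardiac blood pool. Uptake as decay-corrected SUV normalized to injected activity and body weight. n = 4, mean ± SD.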

In data set [25] the test system is Liver. Nature of the data set: Drug uptake in iv dosed Sprague-Dawley rat liver upto 30 mins by PET scanning. Particulars: in vivo, 0.5 h. In a few lines:
as §4

For data set [26], the system named is Blood. Nature of the data set: Drug uptake in iv dosed Sprague-Dawley rat cardiac blood pool up to 30 mins by PET scanning. The settings on record: in vivo, 0.5 h. The procedure, abridged: as §4
The subject of data set [27] is Lung. The experiment in a line: Drug uptake in iv dosed Sprague-Dawley rat lung after 1 min by PET scanning. The settings on record: in vivo. In a few lines:
as §4

Data set [28] deals with Lung. The experiment in a line: Drug uptake in iv dosed Sprague-Dawley rat lung after 27.5 mins by PET scanning. The settings on record: in vivo. The procedure, abridged: as §4
The subject of data set [29] is Heart. Nature of the data set: Drug uptake in iv dosed Sprague-Dawley rat heart after 10 mins by PET scanning. Particulars: in vivo. The procedure, abridged: as §4
For data set [30], the system named is Kidney. Nature of the data set: Drug uptake in iv dosed Sprague-Dawley rat kidney after 10 mins by PET scanning. Particulars: in vivo. The procedure, abridged: as §4
In data set [31] the test system is Heart. Nature of the data set: Drug uptake in iv dosed Sprague-Dawley rat heart upto 30 mins by PET scanning. Particulars: in vivo, 0.5 h. The procedure, abridged: as §4

With `CCN(Cc1cccnc1)C(=O)Cn1c(=O)n([11CH3])c2cnc(-c3ccccc3)nc21`, the Drug uptake result in the data set with Lung [1], with Heart [2], in the data set with Kidney [3], with Lung [4], with Heart [5] and in the data set on Kidney [6] was “Not Active” throughout. For the same compound, the Drug uptake result in the data set on Lung [11], in the data set on Heart [12], with Kidney [13], with Liver [14], in the data set with Blood [15] and with Intestine was “Active” each time. In addition, the “fold change (FC)” value in the data set on Liver [7] and with Liver [8] was 1.5 each time. Besides, the SUV with Blood [9] came out at 0.4; in the data set with Liver [10], 0.5; with Lung [16] it was 3.4; in the data set on Heart [17], 4.6; with Kidney [18], 3.3; with Liver [19], 1.6. The SUV is listed as 3 in the data set with Blood [20], 0.5 in the data set on Lung [21], 0.9 with Heart [22] and 1 in the data set with Kidney [23].

On to `CCN(Cc1ccccc1)C(=O)Cn1c(=O)n([11CH3])c2cnc(-c3ccccc3)nc21`, for which the Drug uptake entry with Kidney [24], with Liver [25], in the data set with Blood [26] and in the data set on Heart [31] was “Active” each time. In addition, the SUV was found to be 7.6 in the data set with Lung [27], 2.3 in the data set with Lung [28], 4.2 in the data set with Heart [29] and 2.8 in the data set with Kidney [30].
